Data published in PMC10617274 (Therapeutic Advances in Infectious Disease, 2023).

Tests used:
[1] = tested on: L. amazonensis promastigotes; experiment: Susceptibility assay in promastigotes; format: cell-based, Leishmania amazonensis (MHOM/BR/77/LTB0016 strain); conditions: Leishmania amazonensis, 72 h, read-out: Promastigotes IC50 + SD
[2] = Cytotoxicity in mouse peritoneal macrophages; format: cell-based, BALB/c mice; conditions: BALB/c, Macrophages CC50 + SD, resazurin
Procedure, shortened: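 Peritoneal lavage cells from BALB/c mice, in RPMI + 10% heat-inactivated FBS, seeded at 3 × 10⁵ macrophages/mL, left to adhere 2 h at 33°C, 5% CO₂; non-adherent cells washed off with PBS. Test compound from 650 µM top, 8 serial 1:2.5 dilutions, quadruplicate, 48 h. Then 3 mM resazurin (stock), fluorescence after 4 h; CC50 by non-linear curve fit; at least three independent trials.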

- IC50 [1]: 0.03 ± 0.014 µM
SMILES: C[C@@H]1[C@H](O)[C@@H](C)/C=C/C=C/C=C/C=C/C=C/C=C/C=C/[C@H](O[C@@H]2O[C@H](C)[C@@H](O)[C@H](N)[C@@H]2O)C[C@@H]2O[C@](O)(C[C@@H](O)C[C@@H](O)[C@H](O)CC[C@@H](O)C[C@@H](O)CC(=O)O[C@H]1C)C[C@H](O)[C@H]2C(=O)O [Amphotericin B]
- CC50 at 48 h [2]: 5.8 ± 0.5 µM
